Rows were chosen to be rich in hits. Some 1.5% of all compounds tested hit in one or more screens of this group.
EBI2 block – antagonists of human EBI2 receptor. EBI2 beta-arrestin recruitment, luminescence, 7a,25-OHC stimulated. inhibition, % at 5 µM. 360,000 compounds, 0.81% hits. P32249; in the data active = inhibition above about 38%;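 also: enzyme fragment complementation signal reports receptor beta-arrestin coupling in cells; 0% = agonist plus DMSO wells and 100% = wells without agonist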
APJ antagonist – antagonists of human APJ apelin receptor; 330,000 compounds, 0.32% hits; P35414; AID 2521; CHO-K1 APJ beta-arrestin complementation, luminescence; inhibition, % at 20 µM;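 active = inhibition above about 40% at 20 µM, limit read from the data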;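 also: cells challenged with 10 nM apelin-13 agonist together with compound; plate controls were apelin-13 plus DMSO wells for no effect and DMSO wells lacking apelin-13 for full effect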
CXCR6 inh – inhibitors of human CXCR6 receptor; CHO-K1 PathHunter CXCR6 beta-arrestin, luminescence; 360,000 compounds, 0.36% hits; O00574; inhibition, % at 20 µM; in the data active = inhibition above about 34%, passing the limit was not always enough;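 also: antagonist mode with CXCL16 agonist at 10 nM final; 0% = 10 nM CXCL16 with DMSO and 100% = unstimulated wells without agonist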
APJ agonist – activates the human apelin receptor APJ; CHO-K1 APJ PathHunter beta-arrestin, luminescence; 0% DMSO wells, 100% apelin; activation, % at 20 µM; 330,000 compounds, 0.11% hits; AID 2520;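 active = activation more than six SD over the plate average, tested at 20 µM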;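 also: 0% = DMSO alone and 100% = apelin-13 at 10 nM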
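Material: engineered CHO-K1 APJ arrestin reporter cells; amount: 1000 CHO-K1 reporter cells seeded per well; incubation: compound stimulation 90 min at 25 °C, detection 60 min; signal: luminescent beta-gal fragment complementation, chemiluminescent substrate; read-out basis: APJ agonist activity; controls: DMSO-only wells as negative, 10 nM Apelin-13 as positive control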
CCR6 antag – antagonists of human CCR6 receptor; P51684; CHO-K1 CCR6 PathHunter beta-arrestin, luminescence, CCL20-stimulated; inhibition, % at 20 µM; 340,000 compounds, 0.49% hits;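 active = compounds whose inhibition of the agonist-driven luminescence signal at 20 µM reaches about 50%, limit read from the data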;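 also: cells stimulated with CCL20 at 14 nM final; plate controls were DMSO with CCL20 for no effect and DMSO without agonist for full effect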
Target sequence (P51684 whole entry, looked up): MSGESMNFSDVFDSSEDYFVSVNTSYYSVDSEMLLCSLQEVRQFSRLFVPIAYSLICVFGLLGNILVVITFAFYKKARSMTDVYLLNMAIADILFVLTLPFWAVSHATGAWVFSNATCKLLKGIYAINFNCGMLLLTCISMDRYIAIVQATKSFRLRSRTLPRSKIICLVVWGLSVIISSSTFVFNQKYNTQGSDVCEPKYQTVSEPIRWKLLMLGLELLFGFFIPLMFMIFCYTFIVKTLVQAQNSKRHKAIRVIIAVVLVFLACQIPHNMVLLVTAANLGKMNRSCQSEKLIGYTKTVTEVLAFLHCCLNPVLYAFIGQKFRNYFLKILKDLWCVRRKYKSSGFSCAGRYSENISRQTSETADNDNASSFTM
EBI2 conf – EBI2 (human) antagonism, single concentration confirmation. shares compounds with EBI2 block. EBI2 beta-arrestin luminescence, 7a,25-OHC antagonism. inhibition, % at 5 µM. 2,400 compounds, 29% hits. AID 651997;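 active = inhibition of at least 50%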
EBI2 ag – activates EBI2, counter-screen for EBI2 antagonists. EBI2-expressing cells, agonist mode, luminescence, 60 min; 0% vehicle, 100% 7α,25-dihydroxycholesterol control. 2,400 tested, under 10 active. shares compounds with EBI2 block. activation, % at 5 µM;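 active = activation of at least 50%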
bGal counter – beta-galactosidase inhibition counter-screen | 2,400 compounds, 1% hits | inhibition, % at 5 µM | shares compounds with EBI2 block | purified beta-galactosidase, luminescent Galacton Star, 15 min | AID 652176;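 active = replicate-average signal at least 3 plate SD below neutral wells, shown as high inhibition, flagging enzyme-inhibiting false positives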;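 also: 0% = DMSO wells with enzyme and 100% = wells lacking enzyme; higher means stronger loss of beta-gal luminescence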
* = called active by the depositor; . = no result shown.

SMILES	EBI2 block	APJ antagonist	CXCR6 inh	APJ agonist	CCR6 antag	EBI2 conf	EBI2 ag	bGal counter
C=CCOC(=O)C1=C(C)NC(=O)NC1c1cc(Cl)cc(Cl)c1OC (stereo unspecified)	1	-2	-3	-1	7	.	.	.
CC(CCc1ccccc1)NC(=O)COC(=O)c1ccc([N+](=O)[O-])cc1 (stereo unspecified)	-10	-5	-3	0	1	.	.	.
CC1(C)CC(=O)C2=C(C1)NC1=C(C(=O)c3ccccc31)C2c1cc([N+](=O)[O-])ccc1O (stereo unspecified)	-4	30	29	-8	44	.	.	.
Cc1cc(Cl)cc(Cl)c1OCCOc1cccc2cccnc12	56*	21	0	-3	24	39	4	1
COc1cccc(NC(=O)Cn2c3ccc(OC)cc3c3nc4n(c(=O)c32)CCS4)c1	57*	-9	9	3	6	20	-1	-7
COc1cccc(-c2onc3ccc(C4(C)OCCO4)cc23)c1	48*	-5	-13	5	1	11	0	8
Cc1cccn2c(=O)c3cc(C(=O)NC4CCCC4)n(C)c3nc12	-7	-13	-11	3	9	.	.	.
Cc1cccc(N2CCN(C(=O)Cc3ccc(Br)cc3)CC2)c1C	47*	-20	0	-1	32	11	-1	-10
C/C(=N\Nc1ccc(Cl)c(C(=O)O)c1)c1ccccn1	4	7	4	-1	5	.	.	.
CCOC(=O)C(=O)/C(=C\N(C)C)c1onc(-c2c(Cl)cccc2Cl)c1C(=O)OC	-3	1	0	-3	4	.	.	.
CCN1/C(=C2\C(=O)N(c3ccccc3)N=C2C)C=Cc2cc(C)ccc21	-8	7	0	-5	11	.	.	.
CCOC(=O)c1c(NC(=O)CN2C(=O)c3ccccc3C2=O)sc(Cc2ccc3c(c2)OCO3)c1C	65*	19	6	-3	9	39	0	-16
COc1ccc(Br)cc1CN(C)C(=O)c1cnc(C)cn1	-10	17	15	-6	12	.	.	.
NC(=O)CSc1nnc(Cc2csc(Nc3ccc(F)cc3)n2)n1Cc1ccccc1	63*	3	4	-6	5	40	0	7
S=C(NCC1CCCO1)N1CCN(c2nc(-c3ccc(Cl)cc3)cs2)CC1 (stereo unspecified)	86*	-15	-3	1	-15	66*	2	5
CSc1ccc(C2=CC(=O)C[C@H](c3ccc(Cl)cc3)C2)cc1	67*	3	6	-4	17	52*	2	5
Cc1ccc(S(=O)(=O)N2CCCN(C(=O)c3cc4ccccc4[nH]3)CC2)cc1	54*	-6	-2	-3	13	34	1	10
NS(=O)(=O)c1ccc(Oc2ccc(S(N)(=O)=O)cc2)cc1	-5	0	4	1	0	.	.	.
COc1ccc2oc(-c3ccc(NC(=O)c4ccc(N5CCOCC5)c([N+](=O)[O-])c4)cc3)nc2c1	-9	-5	6	10	4	.	.	.
C#CCOCCOCCOCCNc1nc(N2CCN(C(=O)[C@H](Cc3cc4ccccc4[nH]3)n3cc([C@@H](N)C(C)CC)nn3)CC2)nc(N2CCN(C(=O)[C@H](Cc3cc4ccccc4[nH]3)n3cc([C@@H](N)CC(C)C)nn3)CC2)n1 (stereo partly specified)	.	28	.	3	.	.	.	.
CC(=O)C1=CCC(c2ccc(Cl)cc2)N(S(=O)(=O)c2ccccc2)C1 (stereo unspecified)	2	.	-4	.	.	.	.	.
Cc1onc(-c2c(Cl)cccc2Cl)c1C(=O)c1c[nH]c(C(=O)NCCCN2CCOCC2)c1	-5	9	2	0	4	.	.	.
COC(=O)c1c(-c2ccsc2)sc2ccc(-c3cc(OC)c(OC)c(OC)c3)cc12	55*	2	3	-2	18	6	-1	-7
COc1cc(OC)cc(-c2c(Sc3ccccc3)c3cc(-c4cnc(OC)nc4)ccc3n2C)c1	65*	.	3	.	.	10	-1	-6
